Data: ChEMBL document CHEMBL1131478 (J Med Chem, 1998)

Experiments:
[1] = target: Matrix metalloproteinase-9 (Homo sapiens, UniProt P14780); assay: Inhibitory activity against human gelatinase B (Matrix metalloprotease-9)
[2] = target: 72 kDa type IV collagenase (Homo sapiens, UniProt P08253); assay: Inhibitory activity against human gelatinase A (matrix metalloprotease-2 MMP2)
[3] = Maximum plasma concentration (Cmax) after p.o. administration of 200 mg/kg in mice; format: ADME, organism-based; parameters: dose 200 mg/kg, route oral; details: mouse, po
Procedure, shortened: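 Single 200 mg/kg oral dose in mice, given in 0.5% methyl cellulose. Blood drawn at various time points. Plasma drug extracted with CH3CN and quantified by reverse-phase C18 HPLC using a CH3CN gradient with 0.1% TFA. Peak plasma level taken as Cmax.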

Matrix metalloproteinase-9, sequence (P14780 whole entry): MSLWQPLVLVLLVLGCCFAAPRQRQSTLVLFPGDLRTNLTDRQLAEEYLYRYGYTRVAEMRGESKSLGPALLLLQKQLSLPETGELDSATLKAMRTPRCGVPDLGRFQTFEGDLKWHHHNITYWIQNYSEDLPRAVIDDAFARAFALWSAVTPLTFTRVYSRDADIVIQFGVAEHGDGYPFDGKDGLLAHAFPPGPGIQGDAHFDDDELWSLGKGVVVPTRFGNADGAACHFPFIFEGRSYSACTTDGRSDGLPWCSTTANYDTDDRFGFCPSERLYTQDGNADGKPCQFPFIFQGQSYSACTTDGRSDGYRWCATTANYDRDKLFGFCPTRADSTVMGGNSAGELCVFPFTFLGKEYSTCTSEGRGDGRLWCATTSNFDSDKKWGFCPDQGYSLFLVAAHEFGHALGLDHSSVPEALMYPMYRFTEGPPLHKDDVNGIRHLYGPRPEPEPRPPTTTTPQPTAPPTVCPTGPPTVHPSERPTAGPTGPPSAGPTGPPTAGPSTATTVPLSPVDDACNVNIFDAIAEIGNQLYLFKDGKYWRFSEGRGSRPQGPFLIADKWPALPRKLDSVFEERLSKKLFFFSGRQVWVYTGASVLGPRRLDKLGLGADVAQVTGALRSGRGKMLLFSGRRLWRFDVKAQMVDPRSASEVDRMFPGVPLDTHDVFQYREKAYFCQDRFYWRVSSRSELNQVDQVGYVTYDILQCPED
72 kDa type IV collagenase, sequence (P08253 whole entry): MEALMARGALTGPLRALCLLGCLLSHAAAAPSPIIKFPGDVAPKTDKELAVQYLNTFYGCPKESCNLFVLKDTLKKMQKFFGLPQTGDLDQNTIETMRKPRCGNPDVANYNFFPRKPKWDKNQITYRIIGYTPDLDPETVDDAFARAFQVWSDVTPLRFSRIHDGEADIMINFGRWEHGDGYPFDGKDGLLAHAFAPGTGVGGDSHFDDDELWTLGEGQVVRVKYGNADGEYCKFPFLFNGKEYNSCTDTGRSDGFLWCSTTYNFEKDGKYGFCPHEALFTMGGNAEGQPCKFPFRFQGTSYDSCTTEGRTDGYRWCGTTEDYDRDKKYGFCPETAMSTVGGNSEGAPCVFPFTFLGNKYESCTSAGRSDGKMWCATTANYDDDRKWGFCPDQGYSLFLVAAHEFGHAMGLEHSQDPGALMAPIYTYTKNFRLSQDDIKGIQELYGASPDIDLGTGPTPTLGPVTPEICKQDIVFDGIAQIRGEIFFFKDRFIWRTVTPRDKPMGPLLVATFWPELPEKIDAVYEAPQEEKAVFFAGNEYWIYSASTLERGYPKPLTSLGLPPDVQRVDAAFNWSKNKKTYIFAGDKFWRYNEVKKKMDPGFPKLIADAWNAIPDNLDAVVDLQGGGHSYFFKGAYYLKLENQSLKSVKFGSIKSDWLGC

| Compound | IC50 [1] | IC50 [2] | Cmax [3] |
| --- | --- | --- | --- |
| Cc1ccc(C#Cc2ccc(S(=O)(=O)N[C@@H](C(=O)O)C(C)C)cc2)cc1 | 1.2 µM | > 1 µM |  |
| O=C(O)[C@H](Cc1ccccc1)NS(=O)(=O)c1ccc(-c2ccccc2)cc1 | 0.8 µM |  |  |
| O=C(O)[C@@H](Cc1c[nH]c2ccccc12)NS(=O)(=O)c1ccc(C#Cc2ccc([N+](=O)[O-])cc2)s1 | 0.023 µM |  |  |
| CC(C)[C@@H](NS(=O)(=O)c1ccc(Oc2ccccc2)cc1)C(=O)O | 1.1 µM | > 1 µM | 334 µM |
| O=C(NO)[C@@H](Cc1c[nH]c2ccccc12)NS(=O)(=O)c1ccc(-c2ccccc2)cc1 | 0.005 µM | 0.0013 µM |  |
| O=C(Nc1ccc(S(=O)(=O)N[C@H](Cc2ccccc2)C(=O)O)cc1)c1ccccc1 |  | < 1 µM |  |
| COc1ccc(-c2ccc(S(=O)(=O)N[C@@H](C(=O)O)C(C)C)cc2)cc1 | 0.04 µM | < 0.1 µM | 89.9 µM |
| O=C(O)[C@@H](Cc1ccccc1)NS(=O)(=O)c1ccc(-c2nnn(-c3ccccc3)n2)cc1 | 0.58 µM | 0.11 µM | 12.1 µM |
| O=C(N[C@H](Cc1ccccc1)C(=O)O)c1ccc(-c2ccccc2)cc1 | > 50 µM | > 1 µM |  |
| CC(C)[C@@H](NS(=O)(=O)c1ccc(Oc2ccccc2)cc1)C(=O)NO | 0.00054 µM | 0.002 µM | 5.8 µM |
| O=C(O)[C@@H](Cc1c[nH]c2ccccc12)NS(=O)(=O)c1ccc2oc3ccccc3c2c1 | > 10 µM | > 1 µM |  |
| O=C(O)[C@@H](Cc1ccccc1)NS(=O)(=O)c1ccc(-c2ccccc2)cc1 |  | 0.31 µM | 291 µM |
| O=C(O)[C@@H](Cc1c[nH]c2ccccc12)NS(=O)(=O)c1ccc(/N=N/c2ccccc2)cc1 | 0.35 µM | 0.05 µM |  |
| COc1ccc(-c2ccc(S(=O)(=O)N[C@@H](C(=O)O)C(C)C)s2)cc1 | 0.072 µM | 0.066 µM | 97.5 µM |
| COc1ccc(C#Cc2ccc(S(=O)(=O)N[C@H](Cc3ccccc3)C(=O)O)cc2)cc1 | 7.8 µM | 1 µM |  |
| O=C(O)[C@@H](Cc1c[nH]c2ccccc12)NS(=O)(=O)c1ccc(Cc2ccccc2)cc1 | > 10 µM | > 1 µM |  |
| O=C(O)[C@@H](Cc1ccccc1)NS(=O)(=O)c1ccc(-c2nnn(-c3ccc(C4CCCCC4)cc3)n2)cc1 |  | 0.28 µM |  |
| CC(C)[C@@H](NS(=O)(=O)c1ccc(NC(=O)c2ccccc2)cc1)C(=O)O | 2.1 µM | 0.05 µM |  |
| O=C(O)c1ccc(C#Cc2ccc(S(=O)(=O)N[C@H](Cc3c[nH]c4ccccc34)C(=O)O)cc2)cc1 | 8.8 µM | > 1 µM |  |
| CSc1ccc(C(=O)Nc2ccc(S(=O)(=O)N[C@@H](C(=O)O)C(C)C)cc2)cc1 |  | 0.0067 µM | 8.3 µM |
| O=C(NO)C(Cc1ccccc1)NS(=O)(=O)c1ccccc1 (configuration not stated) | 1 µM |  |  |
| Cc1ccc(C#Cc2ccc(S(=O)(=O)N[C@H](Cc3c[nH]c4ccccc34)C(=O)O)cc2)cc1 | 0.016 µM | 0.034 µM | 10.8 µM |
| O=C(O)[C@@H](Cc1c[nH]c2ccccc12)NS(=O)(=O)c1ccc(-c2nnn(-c3ccc(Br)cc3)n2)cc1 |  | 0.0083 µM | 2.5 µM |

| Compound | IC50 [1] | IC50 [2] | Cmax [3] |
| --- | --- | --- | --- |
| O=C(O)[C@@H](Cc1c[nH]c2ccccc12)NS(=O)(=O)c1ccc2ccccc2c1 | > 10 µM | > 1 µM |  |
| O=C(N[C@H](Cc1ccccc1)C(=O)NO)c1ccc(-c2ccccc2)cc1 | > 50 µM | > 1 µM |  |
| O=C(Nc1ccccc1)c1ccc(S(=O)(=O)N[C@H](Cc2c[nH]c3ccccc23)C(=O)O)cc1 | > 10 µM | > 1 µM |  |
| O=C(Nc1ccc(S(=O)(=O)N[C@H](Cc2c[nH]c3ccccc23)C(=O)O)cc1)c1ccccc1 |  | < 0.04 µM |  |
| O=C(O)[C@@H](Cc1c[nH]c2ccccc12)NS(=O)(=O)c1ccccc1 | 3.4 µM | > 1 µM |  |
| O=C(NO)[C@H](Cc1ccccc1)NS(=O)(=O)c1ccccc1 | > 1000 µM |  |  |
| Cc1ccc(C#Cc2ccc(S(=O)(=O)N[C@@H](C(=O)O)C(C)C)s2)cc1 | 0.014 µM | 0.053 µM | 284 µM |
| O=C(NO)[C@@H](Cc1ccccc1)NS(=O)(=O)c1ccc(-c2ccccc2)cc1 |  | 0.017 µM | 2.5 µM |
| O=C(O)[C@@H](Cc1c[nH]c2ccccc12)NS(=O)(=O)c1ccc(C#Cc2ccccc2[N+](=O)[O-])s1 | 1.5 µM | > 1 µM |  |
| COc1cccc(-c2ccc(S(=O)(=O)N[C@H](Cc3c[nH]c4ccccc34)C(=O)O)cc2)c1 | 1.1 µM | 1 µM |  |
| Cc1ccc(C(=O)Nc2ccc(S(=O)(=O)N[C@H](Cc3ccccc3)C(=O)O)cc2)cc1 |  | < 0.04 µM |  |
| O=C(O)[C@@H](Cc1c[nH]c2ccccc12)NS(=O)(=O)c1ccc(C#Cc2ccccc2)cc1 | 0.24 µM | 0.05 µM |  |
| O=C(Nc1ccccc1)Nc1ccc(S(=O)(=O)N[C@H](Cc2c[nH]c3ccccc23)C(=O)O)cc1 | > 10 µM | > 1 µM |  |
| CC(C)[C@@H](NS(=O)(=O)c1ccc(-c2nnn(-c3ccccc3)n2)cc1)C(=O)O |  | 0.13 µM |  |
| CC(C)[C@@H](NS(=O)(=O)c1ccc(NC(=O)c2ccc([N+](=O)[O-])cc2)cc1)C(=O)O | 0.27 µM | < 0.04 µM |  |
| O=C(c1ccccc1)c1ccc(S(=O)(=O)N[C@H](Cc2c[nH]c3ccccc23)C(=O)O)cc1 | > 10 µM | > 1 µM |  |
| O=C(O)[C@@H](Cc1c[nH]c2ccccc12)NS(=O)(=O)c1ccc(-c2ccccc2)cc1 | 0.18 µM | 0.053 µM | 34.3 µM |
| Cc1ccc(-n2nnc(-c3ccc(S(=O)(=O)N[C@H](Cc4ccccc4)C(=O)O)cc3)n2)cc1 |  | < 0.2 µM | 1.2 µM |
| O=C(O)[C@@H](Cc1c[nH]c2ccccc12)NS(=O)(=O)c1ccc(Oc2ccccc2)cc1 | 0.25 µM | 0.05 µM |  |
| O=C(NO)[C@@H](Cc1ccccc1)NS(=O)(=O)c1ccccc1 | 0.73 µM |  |  |
| COc1ccc(-n2nnc(-c3ccc(S(=O)(=O)N[C@H](Cc4c[nH]c5ccccc45)C(=O)O)cc3)n2)cc1 |  | 0.013 µM | 2.1 µM |
| COc1ccc(C#Cc2ccc(S(=O)(=O)N[C@H](Cc3ccccc3)C(=O)O)s2)cc1 | 0.024 µM | 0.01 µM | 119 µM |
| COc1ccc(-c2ccc(S(=O)(=O)N[C@H](Cc3c[nH]c4ccccc34)C(=O)O)cc2)cc1 | 0.081 µM | 0.0065 µM | 3.5 µM |
